The text below walks through data of ChEMBL document CHEMBL1153719, “Synthesis and biological evaluation of dehydroabietic acid derivatives” (Eur J Med Chem, 2010).

Values after ≈ are worked out from the molar mass of the structure shown. Active and inactive are the calls of the source. The rule behind the calls is not given here.

The subject of series [1] is Vero. The series can be described thus: Selectivity index, ratio of IC50 for african green monkey Vero cells to IC50 for human HeLa cells. It is filed as functional.
The next series has as its system Candida albicans. The series can be described thus: Antifungal activity against Candida albicans ATCC 10231 at <100 ug/ml after 24 hrs by AFST-EUCAST method. It is filed as functional, organism-based. Put shortly: (§1)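 EUCAST broth microdilution for fermentative yeasts. Seven serial dilutions were tested in duplicate at final concentrations of 100 to 2 µg/mL, with 0.05% DMSO. Inoculum was 0.5–2.5×10^5 CFU/mL. […] Amphotericin B and itraconazole served as controls (0.031–16 µg/mL). Triplicates were run in three separate assays; results are given as range and geometric mean.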

In another series the test system is Pichia kudriavzevii. The experiment in a line: Antifungal activity against Candida krusei ATCC 6258 at <100 ug/ml after 24 hrs by AFST-EUCAST method. Format: functional, organism-based. The gist of the method:
as §1

In series [2] the test system is Vero. The experiment in a line: Cytotoxicity against african green monkey Vero cells after 48 hrs by MTT assay. It is filed as cell-based. As to conditions: Chlorocebus sabaeus. The gist of the method:
(§2)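 HeLa and Vero monolayers were trypsinized, washed and seeded per well (HeLa 1.5×10^4; Vero 1.25×10^4). After 24 h, diluted compounds were added with 0.05% DMSO and incubated 48 h at 37 °C in 5% CO2. Read-out was MTT. IC50 came from linear regression of dose-effect curves, at least four dilutions in quadruplicate, as mean ± S.E.M. Vincristine was the positive control.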

Series [3] can be described thus: Cytotoxicity against african green monkey Vero cells assessed as minimal toxic dosed detached 100% of the cell monolayer. As to conditions: chlorocebus sabaeus, read-out: CC100.
For series [4], the system named is Vero. The experiment in a line: Selectivity index, ratio of IC50 for african green monkey Vero cells to IC50 for human Jurkat cells. It is filed as functional.
For series [5], the system named is Human alphaherpesvirus 1. The series can be described thus: Antiviral activity against Human herpesvirus 1 infected in human HeLa cells assessed as maximal nontoxic dose caused highest viral reduction factor after 36 hrs by end point titration method. It is filed as functional, organism-based.
The next series relates to HeLa. The series can be described thus: Cytotoxicity against human HeLa cells after 48 hrs by MTT assay. Format: functional, cell-based. Put shortly: as §2
A general note: Tetrazolium dyes change colour on reduction, which living cells bring about.

Another series has as its system Jurkat. The experiment in a line: Cytotoxicity against human Jurkat cells after 48 hrs by MTT assay. Format: functional, cell-based. Put shortly:
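Suspension Jurkat cells were seeded at 3.00×10^4 per well. Diluted compounds were added directly, with 0.05% DMSO, and incubated 48 h at 37 °C. Read-out was MTT. IC50 came from linear regression of dose-effect curves, at least four dilutions in quadruplicate, as mean ± S.E.M. Vincristine was the positive control.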

Series [6] relates to Human alphaherpesvirus 1. The experiment in a line: Antiviral activity against Human herpesvirus 1 infected in human HeLa cells assessed as ratio of viral titer in absence of drug over viral titer in presence of drug after 36 hrs by end point titration method. It is filed as functional, organism-based.
In a further series the test system is Candida tropicalis. The experiment in a line: Antifungal activity against Candida tropicalis CECT 11901 at <100 ug/ml after 24 hrs by AFST-EUCAST method. Format: functional, organism-based. Put shortly: as §1
In another series the test system is Candida parapsilosis. The series can be described thus: Antifungal activity against Candida parapsilosis ATCC 22019 at <100 ug/ml after 24 hrs by AFST-EUCAST method. It is filed as functional, organism-based. Put shortly:
as §1

Series [7] can be described thus: Cytotoxicity against human HeLa cells assessed as minimal toxic dosed detached 100% of the cell monolayer. The note with it: read-out: CC50.
The test system of series [8] is Human alphaherpesvirus 1. The series can be described thus: Antiviral activity against Human herpesvirus 1 infected in african green monkey Vero cells assessed as maximal nontoxic dose caused highest viral reduction factor after 36 hrs by end point titration method. It is filed as functional. Put shortly: (§3)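 HSV-1 stock was grown in HeLa cells. Two-fold compound dilutions were premixed with one infectious dose of virus for 0.5 h at 37 °C, then added to confluent HeLa or Vero monolayers for 36 h at 37 °C in 5% CO2. End-point titration gave the reduction factor, virus titer without compound over titer with compound, at the maximal nontoxic dose. Acyclovir and heparin were the controls.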

In series [9] the test system is Human alphaherpesvirus 1. The series can be described thus: Antiviral activity against Human herpesvirus 1 infected in african green monkey Vero cells assessed as ratio of viral titer in absence of drug over viral titer in presence of drug after 36 hrs by end point titration method. Format: functional. The gist of the method: as §3
Series [10] is described as follows: Solubility in DMSO. It is filed as physicochemical.
The test system of another series is Aspergillus fumigatus. The series can be described thus: Antifungal activity against Aspergillus fumigatus after 24 hrs by AFST-EUCAST method. It is filed as functional.
The subject of a further series is Aspergillus niger. The series can be described thus: Antifungal activity against Aspergillus niger after 24 hrs by AFST-EUCAST method. Format: functional.
The next series has as its system Aspergillus terreus. The series can be described thus: Antifungal activity against Aspergillus terreus after 24 hrs by AFST-EUCAST method. It is filed as functional.

For `CC(C)c1ccc2c(c1)CC[C@H]1[C@](C)(C=O)CCC[C@]21C` [DEHYDROABIETINAL], the “Ratio IC50” value in the series on Vero [1] is reported as 1.3; in the series with Vero [4], 1.9. Moreover, the outcome in the series with Candida albicans, in the series on Pichia kudriavzevii, in the series with Human alphaherpesvirus 1 [5], in the series on Human alphaherpesvirus 1 [6], in the series on Candida tropicalis and in the series on Candida parapsilosis was inactive. Also, the figures for the IC50 with Vero [2], with HeLa and in the series on Jurkat were 32 µg/mL (≈ 113 µM), 24 µg/mL (≈ 84.4 µM) and 17 µg/mL (≈ 59.8 µM), respectively. Besides, the MCC in [3] is 50 µg/mL.
As to `COC(=O)[C@]1(C)CCC[C@@]2(C)[C@H]1CC=C1C=C(C(C)C)CC[C@@H]12` [METHYL ABIETATE], the outcome with Human alphaherpesvirus 1 [5] was Active. In the series on Human alphaherpesvirus 1 [6], the result was inactive. For the same compound, the MCC in series [7] stood at 11 µM.
As for `CC(C)c1ccc2c(c1)CC[C@H]1[C@](C)(COC(=O)c3ccccc3)CCC[C@]21C` [DEHYDROABIETINOLBENZOATE], the outcome in the series on Candida albicans, in the series on Pichia kudriavzevii, with Human alphaherpesvirus 1 [5], with Human alphaherpesvirus 1 [6] and in the series on Candida parapsilosis was inactive. Moreover, the Activity in the series with Human alphaherpesvirus 1 [8] was 50 µg/mL. In addition, the IC50 in the series with Vero [2] was not below 200 µg/mL; with HeLa, not below 200 µg/mL; with Jurkat, 57 µg/mL (≈ 146 µM). In addition, the MCC in series [3] is more than 50 µg/mL. Further, the “Ratio IC50” value in the series on Vero [4] is reported as more than 3.5. The Ratio in the series with Human alphaherpesvirus 1 [9] came out at 3.16.
Regarding `CC(=O)OC[C@]1(C)CCC[C@]2(C)c3ccc(C(C)C)cc3CC[C@@H]12` [DEHYDROABIETINOL ACETATE], the “Ratio IC50” value is on record as 3.4 in the series with Vero [1] and 4.3 with Vero [4]. The outcome in the series with Candida albicans, in the series on Pichia kudriavzevii, with Human alphaherpesvirus 1 [5], in the series on Human alphaherpesvirus 1 [6], in the series with Candida tropicalis and with Candida parapsilosis was inactive. The Activity in the series with Human alphaherpesvirus 1 [8] was found to be 25 µg/mL. Also, the values for the IC50 with Vero [2], in the series on HeLa and in the series with Jurkat were 95 µg/mL, 28 µg/mL and 22 µg/mL, respectively. Besides, the MCC in series [3] is more than 50 µg/mL. The Ratio with Human alphaherpesvirus 1 [9] is recorded as 10.
Take `CC(C)c1ccc2c(c1)CC[C@H]1[C@](C)(COC(=O)c3cccnc3)CCC[C@]21C` [DEHYDROABIETINOLNICOTINATE]: the solubility entry in [10] is given as “Insoluble”.
As to `CC(C)c1ccc2c(c1)CC[C@H]1[C@](C)(CO)CCC[C@]21C` [POMIFERIN A], the “Ratio IC50” value in the series with Vero [1] is on record as 2.9; in the series with Vero [4] it was 3.9. Moreover, the outcome with Candida albicans, in the series with Pichia kudriavzevii, in the series on Human alphaherpesvirus 1 [5], with Human alphaherpesvirus 1 [6], in the series on Candida tropicalis and in the series with Candida parapsilosis was inactive. For the same compound, the IC50 in the series with Vero [2] worked out at 38 µg/mL (≈ 133 µM); with HeLa, 13 µg/mL (≈ 45.4 µM); in the series on Jurkat, 9.7 µg/mL (≈ 33.9 µM). The MCC in series [3] came out at 50 µg/mL.
`CC(C)c1ccc2c(c1)[C@H](O)C[C@H]1[C@](C)(C=O)CCC[C@]21C`: the “Ratio IC50” value worked out at 1.6 with Vero [1] and 3 with Vero [4]. Moreover, the outcome in the series with Candida albicans, in the series with Pichia kudriavzevii, in the series with Human alphaherpesvirus 1 [5], in the series with Human alphaherpesvirus 1 [6], in the series on Candida tropicalis and in the series with Candida parapsilosis was inactive. The IC50 in the series with Vero [2] stood at 36 µg/mL (≈ 120 µM); in the series on HeLa, 23 µg/mL (≈ 76.6 µM); in the series on Jurkat, 12 µg/mL (≈ 39.9 µM).
For `COC(=O)[C@]1(C)CCC[C@]2(C)c3ccc(C(C)C)cc3CC[C@@H]12` [METHYL DEHYDROABIETATE], the “Ratio IC50” value amounted to 1.3 in the series on Vero [1] and 1.7 with Vero [4]. Further, the result with Candida albicans, in the series with Pichia kudriavzevii, with Human alphaherpesvirus 1 [5], in the series on Human alphaherpesvirus 1 [6], with Candida tropicalis and in the series with Candida parapsilosis was inactive. Besides, the IC50 is 36 µg/mL (≈ 114 µM) in the series with Vero [2], 28 µg/mL (≈ 89 µM) with HeLa and 21 µg/mL (≈ 66.8 µM) in the series on Jurkat. For the same compound, in [3], the MCC was more than 50 µg/mL.
Regarding `Nc1nc2c(ncn2COCCO)c(=O)[nH]1` [ACYCLOVIR], in the series on Human alphaherpesvirus 1 [8], the Activity worked out at 6 µg/mL. For the same compound, the MCC in series [3] was more than 600 µg/mL. Besides, the Ratio in the series with Human alphaherpesvirus 1 [9] was found to be 1000.
Turning to `CC(C)c1ccc2c(c1)[C@H](O)C[C@H]1[C@](C)(CO)CCC[C@]21C`, the “Ratio IC50” value in the series with Vero [1] was found to be 1.5; in the series with Vero [4], 2.5. Besides, the result with Candida albicans, in the series on Pichia kudriavzevii, with Human alphaherpesvirus 1 [5], with Human alphaherpesvirus 1 [6], with Candida tropicalis and in the series on Candida parapsilosis was inactive. For the same compound, the minimal inhibitory concentration (MIC) in the series with Aspergillus fumigatus came out at 50 µg/mL (≈ 165 µM); in the series with Aspergillus niger, 63 µg/mL (≈ 208 µM). Besides, the values for the half-inhibitory concentration (IC50) with Vero [2], in the series with HeLa and with Jurkat were 30 µg/mL (≈ 99.2 µM), 20 µg/mL (≈ 66.1 µM) and 12 µg/mL (≈ 39.7 µM), respectively. In addition, the MCC in series [3] was 25 µg/mL.
On to `CC(C)C1=CC2=CC[C@@H]3[C@](C)(CCC[C@@]3(C)C(=O)O)[C@H]2CC1`, for which the result in the series on Human alphaherpesvirus 1 [5] and in the series on Human alphaherpesvirus 1 [6] was inactive.
For `CC(C)c1ccc2c(c1)CC[C@H]1[C@](C)(C(=O)O)CCC[C@]21C` [DEHYDROABIETIC ACID], the “Ratio IC50” value with Vero [1] is 0.9; with Vero [4], 3.2. Moreover, the result in the series with Candida albicans, with Pichia kudriavzevii, in the series with Human alphaherpesvirus 1 [5], in the series with Human alphaherpesvirus 1 [6] and in the series with Candida parapsilosis was inactive. The same compound registered an MIC against Aspergillus terreus of 39.7 µg/mL (≈ 132 µM). For the same compound, the IC50 in the series with Vero [2] was found to be 91 µg/mL (≈ 303 µM); with HeLa, 101 µg/mL (≈ 336 µM); in the series on Jurkat, 28 µg/mL (≈ 93.2 µM). The MCC in [3] was more than 50 µg/mL.
Take `CC(C)c1ccc2c(c1)C(=O)C[C@H]1[C@](C)(CO)CCC[C@]21C`: the results for the “Ratio IC50” value with Vero [1] and in the series on Vero [4] were 0.9 and 1.6, respectively. Moreover, the outcome in the series with Candida albicans, with Pichia kudriavzevii, in the series with Human alphaherpesvirus 1 [5], in the series on Human alphaherpesvirus 1 [6], in the series on Candida tropicalis and in the series with Candida parapsilosis was inactive. Also, the IC50 is 27 µg/mL (≈ 89.9 µM) in the series with Vero [2], 30 µg/mL (≈ 99.9 µM) in the series with HeLa and 17 µg/mL (≈ 56.6 µM) in the series on Jurkat. In [3], the MCC came to 25 µg/mL.

The term IC50 denotes the midpoint of a concentration-inhibition curve. In general, MIC refers to the lowest concentration that inhibits growth of the organism.
